In ChEMBL document CHEMBL2331396, “Exploration of 1-(3-chloro-4-(4-oxo-4H-chromen-2-yl)phenyl)-3-phenylurea derivatives as selective dual inhibitors of Raf1 and JNK1 kinases for anti-tumor treatment” (Bioorg Med Chem, 2013):
Active and inactive are the calls of the source. The rule behind the calls is not given here.

Assays:
A549 = assay: Antiproliferative activity against human A549 cells assessed as growth inhibition measured after 48 hrs by MTT assay; assay type: functional, cell-based; conditions: A549, 48 h
Outline: (§1)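 Compounds dissolved in DMSO and diluted in medium to final 0.5–50 µM (final DMSO <1%). Cells were grown in DMEM with 10% FBS, penicillin and streptomycin at 37 °C, 5% CO₂. They were seeded at 5 × 10⁵ cells/mL, incubated 24 h, then treated in triplicate per concentration for 48 h. MTT was added for 4 h, formazan dissolved in DMSO, absorbance read at 495 nm, and IC50 derived.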

HCT-116 = assay: Antiproliferative activity against human HCT116 cells assessed as growth inhibition measured after 48 hrs by MTT assay; assay type: functional, cell-based; conditions: HCT-116, 48 h; outline: as §1
HepG2 = assay: Antiproliferative activity against human HepG2 cells assessed as growth inhibition measured after 48 hrs by MTT assay; assay type: functional, cell-based; conditions: HepG2, 48 h; outline: as §1
[1] = Cytotoxicity against human HL7702 cells assessed as inhibition rate at 50 uM measured after 48 hrs by MTT assay; assay type: cell-based, L02; conditions: read-out: INH
Outline: (§2)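 Normal liver cells were grown in DMEM with 10% FBS plus penicillin/streptomycin at 37 °C, 5% CO₂. They were seeded at 5 × 10⁵ cells/mL and incubated 24 h. Compounds from DMSO stock were added at final 50 or 100 µM (DMSO <1%), in triplicate, for 48 h. MTT was added for 4 h, formazan dissolved in DMSO, A495 read, and inhibition rate calculated.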

[2] = Cytotoxicity against human QSG7701 cells assessed as inhibition rate at 50 uM measured after 48 hrs by MTT assay; assay type: cell-based; conditions: read-out: INH; outline: as §2
[3] = Cytotoxicity against human HL7702 cells assessed as inhibition rate at 100 uM measured after 48 hrs by MTT assay; assay type: cell-based, L02; conditions: read-out: INH; outline: as §2
[4] = Cytotoxicity against human QSG7701 cells assessed as inhibition rate at 100 uM measured after 48 hrs by MTT assay; assay type: cell-based; conditions: read-out: INH; outline: as §2
[5] = target: RAF proto-oncogene serine/threonine-protein kinase (Homo sapiens) (UniProt P04049); assay: Inhibition of Raf1 (unknown origin) at 50 uM
Outline: (§3)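 Kinase-Glo Plus luminescent assay. Enzyme, substrate, ATP and compound were mixed in 25 mM HEPES pH 7.4 with 10 mM MgCl₂ and incubated 1 h at 30 °C. The reaction was stopped with an equal volume of Kinase-Glo Plus reagent. Luminescence reflects remaining ATP, inversely related to kinase activity, and is reported as percent inhibition at a single concentration.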

[6] = target: Mitogen-activated protein kinase 14 (Homo sapiens) (UniProt Q16539); assay: Inhibition of p38-alpha (unknown origin) at 50 uM; outline: as §3
[7] = target: Mitogen-activated protein kinase 8 (Homo sapiens) (UniProt P45983); assay: Inhibition of JNK1 (unknown origin) at 50 uM
Outline: (§4)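 Luminescent Kinase-Glo Plus assay. Enzyme, substrate, ATP and compound were mixed in pH 7.4 buffer containing 25 mM HEPES and 10 mM MgCl2, then incubated at 30 °C for 1 h. An equal volume of Kinase-Glo Plus reagent stopped the reaction before luminescence was read. Signal tracks remaining ATP and runs inversely to kinase activity; results are given as percent inhibition.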

[8] = target: Mitogen-activated protein kinase 3 (Homo sapiens) (UniProt P27361); assay: Inhibition of ERK1 (unknown origin) at 50 uM; outline: as §4
Mitogen-activated protein kinase 3 (Homo sapiens), sequence (P27361 whole entry): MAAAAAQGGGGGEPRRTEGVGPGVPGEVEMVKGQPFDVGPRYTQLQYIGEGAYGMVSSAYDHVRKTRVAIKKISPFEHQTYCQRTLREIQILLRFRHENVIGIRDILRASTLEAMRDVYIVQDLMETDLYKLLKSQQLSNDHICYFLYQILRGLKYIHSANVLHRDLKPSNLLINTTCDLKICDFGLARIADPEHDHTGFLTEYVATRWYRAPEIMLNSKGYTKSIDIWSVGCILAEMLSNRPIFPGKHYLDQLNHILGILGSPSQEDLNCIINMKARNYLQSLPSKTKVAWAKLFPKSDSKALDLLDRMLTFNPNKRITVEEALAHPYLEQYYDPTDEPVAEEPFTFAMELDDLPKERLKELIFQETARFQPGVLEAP

RAF proto-oncogene serine/threonine-protein kinase (Homo sapiens), sequence (P04049 whole entry): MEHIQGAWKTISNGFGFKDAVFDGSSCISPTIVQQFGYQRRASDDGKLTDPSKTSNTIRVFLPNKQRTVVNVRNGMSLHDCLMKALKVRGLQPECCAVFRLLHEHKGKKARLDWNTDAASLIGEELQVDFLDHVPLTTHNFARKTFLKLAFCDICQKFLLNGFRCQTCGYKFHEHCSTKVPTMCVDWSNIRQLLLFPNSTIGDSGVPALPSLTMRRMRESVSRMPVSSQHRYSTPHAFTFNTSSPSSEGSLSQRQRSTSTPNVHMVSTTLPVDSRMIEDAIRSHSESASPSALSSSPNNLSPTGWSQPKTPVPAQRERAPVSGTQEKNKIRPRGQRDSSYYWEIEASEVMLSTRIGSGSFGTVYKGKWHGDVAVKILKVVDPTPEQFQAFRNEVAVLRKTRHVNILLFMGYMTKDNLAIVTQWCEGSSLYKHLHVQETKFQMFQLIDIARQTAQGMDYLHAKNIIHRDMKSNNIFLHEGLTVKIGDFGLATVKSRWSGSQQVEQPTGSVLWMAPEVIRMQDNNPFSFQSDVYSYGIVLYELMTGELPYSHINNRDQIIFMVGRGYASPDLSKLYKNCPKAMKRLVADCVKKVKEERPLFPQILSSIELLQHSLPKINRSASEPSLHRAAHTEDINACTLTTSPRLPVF
Mitogen-activated protein kinase 14 (Homo sapiens), sequence (Q16539 whole entry): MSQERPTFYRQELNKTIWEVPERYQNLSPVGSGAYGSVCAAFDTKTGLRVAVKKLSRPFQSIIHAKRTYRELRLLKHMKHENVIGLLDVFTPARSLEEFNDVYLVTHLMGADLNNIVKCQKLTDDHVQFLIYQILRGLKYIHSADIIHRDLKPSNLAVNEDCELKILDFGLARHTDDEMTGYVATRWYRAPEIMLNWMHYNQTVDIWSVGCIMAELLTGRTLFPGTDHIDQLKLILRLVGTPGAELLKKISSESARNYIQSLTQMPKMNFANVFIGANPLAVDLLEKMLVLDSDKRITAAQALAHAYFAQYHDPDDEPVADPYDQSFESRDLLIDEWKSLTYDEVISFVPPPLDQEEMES
Mitogen-activated protein kinase 8 (Homo sapiens), sequence (P45983 whole entry): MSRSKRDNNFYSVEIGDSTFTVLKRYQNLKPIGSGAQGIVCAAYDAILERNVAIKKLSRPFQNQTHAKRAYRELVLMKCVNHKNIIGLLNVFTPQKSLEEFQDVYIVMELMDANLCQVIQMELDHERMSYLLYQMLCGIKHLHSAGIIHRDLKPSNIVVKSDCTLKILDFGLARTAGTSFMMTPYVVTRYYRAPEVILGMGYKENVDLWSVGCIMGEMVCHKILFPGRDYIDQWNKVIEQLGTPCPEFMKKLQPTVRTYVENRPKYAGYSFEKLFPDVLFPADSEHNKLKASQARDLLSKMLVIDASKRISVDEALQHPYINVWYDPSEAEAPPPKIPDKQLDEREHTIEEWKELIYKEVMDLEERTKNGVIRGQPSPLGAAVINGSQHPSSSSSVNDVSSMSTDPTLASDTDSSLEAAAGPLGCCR

| SMILES | IC50 (A549) [µM] | IC50 (HCT-116) [µM] | IC50 (HepG2) [µM] | cytotoxicity at 48 h, 50 µM [1] [%] | cytotoxicity at 48 h, 50 µM [2] [%] | cytotoxicity at 48 h, 100 µM [3] [%] | cytotoxicity at 48 h, 100 µM [4] [%] | inhibition [5] | inhibition [6] | inhibition [7] [%] | inhibition [8] [%] |
| --- | --- | --- | --- | --- | --- | --- | --- | --- | --- | --- | --- |
| COc1ccc2oc(-c3ccc(NC(=O)Nc4cccc(Cl)c4)cc3Cl)cc(=O)c2c1 | 11 | 9.6 | 26.3 | 35.7 | 15.9 | 40.6 | 30.1 |  |  |  |  |
| COc1ccc2oc(-c3ccc(NC(=O)Nc4ccc(Cl)c(Cl)c4)cc3Cl)cc(=O)c2c1 | 15.6 | 8.6 | 9.9 | 66.4 | 13.2 | 77.9 | 42.5 |  |  |  |  |
| O=C(Nc1cccc(Cl)c1)Nc1ccc(-c2cc(=O)c3ccccc3o2)c(Cl)c1 | 14 | 25.4 | 9.7 | 26.8 | 48.9 | 47.1 | 62.4 |  |  |  |  |
| CNC(=O)c1cc(Oc2ccc(NC(=O)Nc3ccc(Cl)c(C(F)(F)F)c3)cc2)ccn1 [SORAFENIB] | 4.5 | 2.3 | 5 | 5.3 | 4.2 | 20.2 | 23.2 | 101% |  |  |  |
| O=C(Nc1cccc(Cl)c1)Nc1ccc(-c2cc(=O)c3ccc(O)cc3o2)c(Cl)c1 | 16.8 | 25.9 | 12.2 | 80.2 | 34.6 | 83.8 | 43.2 |  |  |  |  |
| Nc1ccc(-c2cc(=O)c3ccc(O)cc3o2)c(Cl)c1 |  |  |  |  |  |  |  | inactive | inactive |  |  |
| CN[C@@H]1C[C@H]2O[C@@](C)([C@@H]1OC)n1c3ccccc3c3c4c(c5c6ccccc6n2c5c31)C(=O)NC4 |  |  |  |  |  |  |  |  |  | 96 | 99.4 |
